ChEMBL document CHEMBL3872230, “Inhibition of the enzymes in the leukotriene and prostaglandin pathways in inflammation by 3-aryl isocoumarins” (Eur J Med Chem, 2016)
Activity calls are given as the source filed them. The calls are words filed in the database; no cut-off is given here.

T1: Polyunsaturated fatty acid 5-lipoxygenase (Homo sapiens) (UniProt P09917)
T1 sequence (whole entry): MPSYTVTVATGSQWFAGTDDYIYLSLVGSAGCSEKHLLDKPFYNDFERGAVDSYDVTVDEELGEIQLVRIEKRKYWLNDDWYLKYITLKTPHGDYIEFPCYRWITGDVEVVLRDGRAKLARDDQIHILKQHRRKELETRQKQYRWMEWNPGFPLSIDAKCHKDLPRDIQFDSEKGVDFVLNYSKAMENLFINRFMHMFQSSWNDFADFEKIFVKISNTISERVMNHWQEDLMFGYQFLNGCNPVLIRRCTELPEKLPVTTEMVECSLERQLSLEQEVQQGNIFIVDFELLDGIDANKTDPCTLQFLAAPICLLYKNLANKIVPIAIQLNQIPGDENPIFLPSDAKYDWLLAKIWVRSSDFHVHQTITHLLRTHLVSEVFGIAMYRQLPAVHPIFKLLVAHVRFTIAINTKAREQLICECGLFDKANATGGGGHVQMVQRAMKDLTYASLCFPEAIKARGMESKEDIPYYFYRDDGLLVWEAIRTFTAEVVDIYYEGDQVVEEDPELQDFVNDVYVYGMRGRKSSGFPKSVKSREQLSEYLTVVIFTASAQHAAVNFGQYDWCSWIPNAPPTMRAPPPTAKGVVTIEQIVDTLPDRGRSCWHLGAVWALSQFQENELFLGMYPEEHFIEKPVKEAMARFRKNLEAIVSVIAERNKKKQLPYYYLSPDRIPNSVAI

T2: Prostaglandin E synthase (Homo sapiens) (UniProt O14684)
T2 sequence (whole entry): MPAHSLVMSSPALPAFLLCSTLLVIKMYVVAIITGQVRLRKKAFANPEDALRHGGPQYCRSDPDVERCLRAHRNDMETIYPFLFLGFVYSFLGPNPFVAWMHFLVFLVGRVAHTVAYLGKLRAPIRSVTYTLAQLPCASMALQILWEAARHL

T3: Polyunsaturated fatty acid 5-lipoxygenase (Homo sapiens, UniProt P09917)
T3 sequence (P09917 whole entry): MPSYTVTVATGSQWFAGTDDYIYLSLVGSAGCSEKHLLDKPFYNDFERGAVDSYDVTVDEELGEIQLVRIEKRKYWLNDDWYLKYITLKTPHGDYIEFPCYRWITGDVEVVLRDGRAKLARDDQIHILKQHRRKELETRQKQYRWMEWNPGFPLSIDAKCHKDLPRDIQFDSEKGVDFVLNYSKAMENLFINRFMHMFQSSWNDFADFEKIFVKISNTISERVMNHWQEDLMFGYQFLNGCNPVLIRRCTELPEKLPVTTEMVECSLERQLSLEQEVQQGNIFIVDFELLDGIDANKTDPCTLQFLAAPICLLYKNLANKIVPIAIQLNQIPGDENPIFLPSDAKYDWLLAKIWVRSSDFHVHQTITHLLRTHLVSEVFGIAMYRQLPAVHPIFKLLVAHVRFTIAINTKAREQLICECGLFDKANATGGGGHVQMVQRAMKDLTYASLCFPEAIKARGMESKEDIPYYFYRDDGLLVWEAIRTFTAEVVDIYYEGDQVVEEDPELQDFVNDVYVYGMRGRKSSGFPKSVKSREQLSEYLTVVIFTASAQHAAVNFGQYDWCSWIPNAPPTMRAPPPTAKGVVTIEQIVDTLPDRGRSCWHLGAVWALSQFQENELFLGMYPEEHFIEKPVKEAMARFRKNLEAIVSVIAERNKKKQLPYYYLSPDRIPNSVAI

T4: Prostaglandin E synthase (Homo sapiens, UniProt O14684)
T4 sequence (O14684 whole entry): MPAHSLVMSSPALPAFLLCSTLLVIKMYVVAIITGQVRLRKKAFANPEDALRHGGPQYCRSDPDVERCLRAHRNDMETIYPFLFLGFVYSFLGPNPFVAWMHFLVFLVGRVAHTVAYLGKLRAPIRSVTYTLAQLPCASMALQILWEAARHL


Key:
[1] = biological target: T1, Polyunsaturated fatty acid 5-lipoxygenase (Homo sapiens); assay: Inhibition of human recombinant 5-LOX expressed in Escherichia coli BL21 assessed as decrease in 5-HPETE production at 50 uM preincubated with enzyme followed by arachidonic acid substrate addition by UV-vis spectrophotometry
[2] = Cytotoxicity against human HeLa cells assessed as cell proliferation at 50 uM after 24 hrs by MTT assay; assay type: toxicity, cell-based; conditions: read-out: Activity
[3] = biological target: T2, Prostaglandin E synthase (Homo sapiens); assay: Inhibition of mPGES1 in human HeLa cells assessed as reduction in TNF-alpha induced PGE2 production at 50 uM preincubated for 2 hrs followed by TNF-alpha addition for 24 hrs by ELISA; assay type: cell-based
Summary of the method: (§1)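 Read-out was PGE2 released into the HeLa culture supernatant, measured with an ELISA kit.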

[4] = Antioxidant activity assessed as DPPH radical scavenging activity at 50 uM after 30 mins; assay type: functional
[5] = biological target: T3, Polyunsaturated fatty acid 5-lipoxygenase; assay: Inhibition of human recombinant 5-LOX expressed in Escherichia coli BL21 assessed as decrease in 5-HPETE production preincubated with enzyme followed by arachidonic acid substrate addition by UV-vis spectrophotometry
[6] = tested on: HeLa; assay: Increase in TGF-beta3 mRNA expression in human HeLa cells at 50 uM by RT-PCR method relative to control; assay type: functional
Summary of the method: (§2)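 Real-time PCR on treated HeLa cells. mRNA levels were normalized to untreated cells and to β-actin, and significance was assessed by 2-way ANOVA.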

[7] = biological target: T5, Prostaglandin E synthase/G/H synthase 2 (Homo sapiens) (UniProt P35354+O14684); assay: Inhibition of COX-2/mPGES1 in human HeLa cells assessed as reduction in TNF-alpha induced PGE2 production at 50 uM preincubated for 15 mins followed by arachidonic acid addition for 15 mins by ELISA; assay type: cell-based
Summary of the method: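 HeLa cells primed with TNF at 50 ng/ml to induce mPGES1, then exposed to compound for 15 min, then challenged with exogenous arachidonic acid for a further 15 min. PGE2 released into the culture supernatant was quantified by ELISA.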

[8] = tested on: HeLa; assay: Increase in IFN-gamma mRNA expression in human HeLa cells at 50 uM by RT-PCR method relative to control; assay type: functional; summary of the method: as §2
[9] = tested on: HeLa; assay: Increase in IL-6 mRNA expression in human HeLa cells at 50 uM by RT-PCR method relative to control; assay type: functional; summary of the method: as §2
[10] = biological target: T5, Prostaglandin E synthase/G/H synthase 2 (Homo sapiens); assay: Inhibition of COX-2/mPGES1 in human HeLa cells assessed as reduction in TNF-alpha induced PGE2 production at 50 uM after 15 mins followed by ELISA; assay type: cell-based
Summary of the method: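 TNF-treated HeLa cells were exposed to compound for 15 min without added arachidonic acid. PGE2 released into the culture supernatant was measured by ELISA.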

[11] = tested on: HeLa; assay: Inhibition of mPGES1 mRNA expression in human HeLa cells at 50 uM by RT-PCR method; assay type: functional, cell-based; summary of the method: as §2
[12] = tested on: HeLa; assay: Inhibition of COX-2 mRNA expression in human HeLa cells at 50 uM by RT-PCR method; assay type: functional, cell-based; summary of the method: as §2
[13] = tested on: HeLa; assay: Increase in NFkappaB mRNA expression in human HeLa cells at 50 uM by RT-PCR method relative to control; assay type: functional; summary of the method: as §2
[14] = biological target: T4, Prostaglandin E synthase; assay: Inhibition of mPGES1 in human HeLa cells assessed as reduction in TNF-alpha induced PGE2 production preincubated for 2 hrs followed by TNF-alpha addition for 24 hrs by ELISA; assay type: cell-based; summary of the method: as §1
[15] = biological target: T1, Polyunsaturated fatty acid 5-lipoxygenase (Homo sapiens); conditions: 10 uM
[16] = substrate: O=c1oc(-c2ccc(O)c(O)c2)cc2ccccc12; conditions: Homo sapiens; 10 uM
[17] = substrate: COc1cc(-c2cc3cccc(O)c3c(=O)o2)cc(OC)c1OC; conditions: Homo sapiens; 30 uM
[18] = substrate: O=c1oc(-c2ccc(O)c(O)c2)cc2ccccc12; conditions: Homo sapiens; 50 uM
[19] = substrate: COc1cc(-c2cc3cccc(O)c3c(=O)o2)cc(OC)c1OC; conditions: Homo sapiens; 30 uM; remark: listed apart in the source
[20] = substrate: O=c1oc(-c2ccc(O)c(O)c2)cc2ccccc12; conditions: Homo sapiens; 50 uM; remark: listed apart in the source
[21] = substrate: COc1cc(-c2cc3cccc(O)c3c(=O)o2)cc(OC)c1OC; conditions: Homo sapiens; 10 uM
[22] = substrate: COc1cc(-c2cc3cccc(O)c3c(=O)o2)cc(OC)c1OC; conditions: Homo sapiens; 10 uM; remark: listed apart in the source
[23] = substrate: O=c1oc(-c2ccc(O)c(O)c2)cc2ccccc12; conditions: Homo sapiens; 10 uM; remark: listed apart in the source

T5 sequence (P35354 whole entry, looked up, one chain of several): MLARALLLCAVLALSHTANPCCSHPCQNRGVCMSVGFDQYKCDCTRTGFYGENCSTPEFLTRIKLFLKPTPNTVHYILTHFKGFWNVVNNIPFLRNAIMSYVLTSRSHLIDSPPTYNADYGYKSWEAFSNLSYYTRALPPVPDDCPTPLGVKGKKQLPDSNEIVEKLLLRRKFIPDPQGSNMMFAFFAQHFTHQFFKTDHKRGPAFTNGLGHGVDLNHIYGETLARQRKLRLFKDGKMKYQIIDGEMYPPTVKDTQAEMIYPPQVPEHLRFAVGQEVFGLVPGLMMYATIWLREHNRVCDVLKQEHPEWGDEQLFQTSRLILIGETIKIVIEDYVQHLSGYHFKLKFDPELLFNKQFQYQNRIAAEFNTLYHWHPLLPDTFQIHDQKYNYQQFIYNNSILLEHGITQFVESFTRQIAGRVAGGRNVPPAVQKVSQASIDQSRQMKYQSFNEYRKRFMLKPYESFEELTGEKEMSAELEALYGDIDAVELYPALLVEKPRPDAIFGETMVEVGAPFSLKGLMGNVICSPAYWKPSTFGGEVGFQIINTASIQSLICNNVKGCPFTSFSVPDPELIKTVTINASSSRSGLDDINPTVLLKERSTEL

Row | Molecule | inhibition [1] | viability at 24 h, 50 µM [2] | inhibition [3] | Activity [4] | other results
1 | O=c1oc(-c2ccccc2)cc2cccc(O)c12 | 55.3% | 75.6% | 60% | 13.4% | 
2 | COc1cc(-c2cc3cccc(O)c3c(=O)o2)ccc1O | 35.6% | 79.8% | 75% | 36.2% | 
3 | CC(c1cc2ccccc2s1)N(O)C(N)=O (centres undefined) [ZILEUTON] |  | 78% | 50% | 33.6% | 
4 | O=c1oc(-c2ccc(O)c(O)c2)cc2ccccc12 | 84.1% | 78.7% | 78% | 53 to 53.2% | IC50 [5]: 4.6 µM; fold change (FC) [6]: 1; inhibition [7]: 44%; fold change (FC) [8]: 5.6; fold change (FC) [9]: 1; inhibition [10]: 76%; inhibition [11]: Active; inhibition [12]: Active; fold change (FC) [13]: 1
5 | O=c1oc(-c2ccc(O)cc2)cc2cccc(O)c12 | 36.4% | 70.6% | 74% | 12.6% | IC50 [14]: 7.1 µM
6 | O=c1oc(-c2ccccc2)cc2ccccc12 | 50% | 76.7% | 75% | 14% | IC50 [14]: 9.5 µM
7 | O=c1oc(-c2ccc(O)c(O)c2)cc2cccc(O)c12 [THUNBERGINOL A] | 40.9% | 68.7% | 74% | 49% | fold change (FC) [6]: 1; inhibition [7]: 17%; fold change (FC) [8]: 9.6; fold change (FC) [9]: 1; inhibition [10]: 75%; inhibition [11]: Active; inhibition [12]: Active; fold change (FC) [13]: 1
8 | O=C1O[C@H]([C@@H](O)CO)C(O)=C1O |  |  |  | 82.2% | 
9 | O=c1oc(-c2ccc(O)cc2)cc2ccccc12 | 34.1% | 81.4% | 65% | 17% | 
10 | COc1cc(-c2cc3ccccc3c(=O)o2)cc(OC)c1OC | 72% | 75.7% | 73% | 15.8% | IC50 [5]: 20.9 µM; IC50 [14]: 9.3 µM
11 | COc1cc(-c2cc3ccccc3c(=O)o2)ccc1O | 78.8% | 65% | 73% | 47.8% | IC50 [5]: 22.8 µM
12 | COc1cc(O)c2c(=O)oc(-c3cc(OC)c(OC)c(OC)c3)cc2c1 | 36.2% | 60.5% | 14% | 15.4% | 
13 | COc1ccc(-c2cc3ccccc3c(=O)o2)cc1O | 65.9% | 70.5% | 18% | 20% | IC50 [14]: 9.7 µM
14 | COc1ccc(-c2cc3cccc(O)c3c(=O)o2)cc1O | 59.1% | 77.4% | 44% | 17.8% | IC50 [14]: 11.3 µM
15 | COc1cc(-c2cc3cccc(O)c3c(=O)o2)cc(OC)c1OC | 80 to 80.3% | 80.2% | 68% | 12 to 12.4% | IC50 [5]: 12.4 µM; inhibition [15]: Active
16 | COc1cc(O)c2c(=O)oc(-c3ccccc3)cc2c1 | 49.2% | 78.1% | 54% | 16.6% | 
17 | Polyunsaturated fatty acid 5-lipoxygenase (Homo sapiens), P09917 (protein) MPSYTVTVATGSQWFAGTDDYIYLSLVGSAGCSEKHLLDKPFYNDFERGAVDSYDVTVDEELGEIQLVRIEKRKYWLNDDWYLKYITLKTPHGDYIEFPCYRWITGDVEVVLRDGRAKLARDDQIHILKQHRRKELETRQKQYRWMEWNPGFPLSIDAKCHKDLPRDIQFDSEKGVDFVLNYSKAMENLFINRFMHMFQSSWNDFADFEKIFVKISNTISERVMNHWQEDLMFGYQFLNGCNPVLIRRCTELPEKLPVTTEMVECSLERQLSLEQEVQQGNIFIVDFELLDGIDANKTDPCTLQFLAAPICLLYKNLANKIVPIAIQLNQIPGDENPIFLPSDAKYDWLLAKIWVRSSDFHVHQTITHLLRTHLVSEVFGIAMYRQLPAVHPIFKLLVAHVRFTIAINTKAREQLICECGLFDKANATGGGGHVQMVQRAMKDLTYASLCFPEAIKARGMESKEDIPYYFYRDDGLLVWEAIRTFTAEVVDIYYEGDQVVEEDPELQDFVNDVYVYGMRGRKSSGFPKSVKSREQLSEYLTVVIFTASAQHAAVNFGQYDWCSWIPNAPPTMRAPPPTAKGVVTIEQIVDTLPDRGRSCWHLGAVWALSQFQENELFLGMYPEEHFIEKPVKEAMARFRKNLEAIVSVIAERNKKKQLPYYYLSPDRIPNSVAI |  |  |  |  | Vmax [16]: 0.93 nmol/min; Vmax [17]: 0.93 nmol/min; Km [18]: 1.17 µM; Km [19]: 1.45 µM; Vmax [20]: 0.64 nmol/min; Vmax [21]: 0.83 nmol/min; Km [22]: 1.2 µM; Km [23]: 1.38 µM
